High-throughput results deposited in PubChem BioAssay by several laboratories.
An excerpt weighted towards active compounds, which were near 3.4% of everything screened.
zfTRPN1 agonist: zebrafish TRPN1 (NompC) channel agonism | activation, % at 3 µM | HEK293 zebrafish TRPN1-YFP, Fluo-8 calcium fluorescence; 100% = response to 87 µM carbachol | 0.18% of 220,000 active;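 active = activation above its plate's cutoff, the mean activation of test wells on that plate plus 3 SD, cut at about 19% in these data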;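 note: 0% = DMSO alone and 100% = 87 µM carbachol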
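Material – zebrafish TRPN1-YFP in HEK293 cells · Doses – 3 µM single point · Schedule – dye 1 h 37 °C plus 30 min RT · Signal – Fluo-8 calcium fluorescence, excitation 470-495 nm, emission 515-575 nm · Read-out – % activation versus carbachol response · Control set – carbachol high, DMSO low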
LANA-H2A inh: blocks KSHV LANA binding to histone H2A/H2B; inhibition, % (concentration not given with the values); Q9QR71; 0.6% of 320,000 active; cell-free LANA-H2A/H2B peptide, fluorescence polarization; in the data active = inhibition mostly above about 10%, no sharp cut-off; inactive = mostly below about 6.7%
TRPML3 agonist: agonists of human TRPML3 channel; HEK293 TRPML3-YFP, Fluo-8 calcium fluorescence; 100% = the carbachol control signal; activation, % at 3 µM; 0.29% of 220,000 active; AID 1448;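 active = activation above its plate's cutoff, the mean activation of the plate's test wells plus 3 SD, cut at about 12% in these data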;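 note: 0% = DMSO only wells and 100% = carbachol wells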
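system = HEK293 cells stably carrying human TRPML3-YFP | doses = one concentration, 3 µM nominal, 0.3% DMSO | timing = dye loading 1 h 37 °C then 30 min ambient, 125 s read | detection = Fluo-8 calcium dye fluorescence, ex 470-495, em 515-575 nm | benchmarks = high control carbachol 87 µM, low control DMSO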
GPR7 antag: blocks human GPR7 receptor signaling; AID 1861; inhibition, % at 4.4 µM; 1.1% of 290,000 active; P48145; GPR7-expressing cells, fluorescence antagonist assay; in the data active = inhibition above about 16%, passing the limit was not always enough;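 note: cells stimulated with the agonist NPW; 0% = agonist with vehicle and 100% = vehicle without agonist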
Target sequence (P48145 whole entry, looked up): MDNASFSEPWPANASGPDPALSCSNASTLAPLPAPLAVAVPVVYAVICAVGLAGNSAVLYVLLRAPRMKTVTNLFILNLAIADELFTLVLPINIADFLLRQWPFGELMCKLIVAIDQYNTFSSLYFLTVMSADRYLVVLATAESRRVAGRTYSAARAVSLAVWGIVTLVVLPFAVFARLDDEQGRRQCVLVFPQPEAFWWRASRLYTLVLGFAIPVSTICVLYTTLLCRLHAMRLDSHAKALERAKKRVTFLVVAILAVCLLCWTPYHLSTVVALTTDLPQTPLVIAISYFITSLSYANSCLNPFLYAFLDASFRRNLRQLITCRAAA
TAAR1 agonist: agonists of human TAAR1; Q96RJ0; CHO RD-HGA16 TAAR1, Fluo-8 calcium fluorescence; vehicle wells 0%, saturating PEA agonist 100%; activation, % at 3 µM; 0.99% of 360,000 active;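 active = activation above the mean activation of all test compounds in the run plus 3 SD, cut at about 38% in these data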
Target sequence (Q96RJ0 whole entry, looked up): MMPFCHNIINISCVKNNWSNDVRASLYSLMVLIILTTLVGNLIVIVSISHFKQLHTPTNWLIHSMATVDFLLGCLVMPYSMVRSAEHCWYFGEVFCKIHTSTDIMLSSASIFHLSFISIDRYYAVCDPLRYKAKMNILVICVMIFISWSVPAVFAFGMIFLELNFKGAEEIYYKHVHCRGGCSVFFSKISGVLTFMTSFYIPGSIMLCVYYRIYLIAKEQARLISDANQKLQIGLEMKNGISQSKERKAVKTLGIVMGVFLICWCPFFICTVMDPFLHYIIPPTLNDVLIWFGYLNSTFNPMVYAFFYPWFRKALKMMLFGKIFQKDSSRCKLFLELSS
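Signal – calcium-sensitive Fluo-8 signal, excitation 470-495, emission 515-575 nm · System – RD-HGA16 (CHO) cells co-expressing Gα16 and hTAAR1 · Incubation – 17-24 h seeding, 75 min 37 °C dye, 30 min RT · Compound dosing – 3 µM single concentration · Repeats – no replicates (n 1)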
TAAR1 antag: antagonists of human TAAR1. CHO RD-HGA16 TAAR1, Fluo-8 calcium fluorescence, antagonist. inhibition, % at 3 µM. 1.5% of 360,000 active. AID 624466;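 active = inhibition above a per-plate cutoff, the mean inhibition of test compounds on that plate plus 3 SD, cut at about 49% in these data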;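 note: 0% = DMSO plus EC80 beta-PEA response and 100% = DMSO alone without agonist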
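Test system: CHO RD-HGA16 cells bearing hTAAR1 | Reagent: β-PEA, EC80 | Compound dosing: 3 µM, single point | Schedule: Dye loading 75 min at 37 °C, then 30 min room temperature | Signal: Calcium fluorescence with Fluo-8 | Evaluation: Percent inhibition of PEA-evoked calcium signal, max/basal emission ratio | Control set: DMSO-only wells and EC80 β-PEA-stimulated wells | Repeats: Singlicate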
Numbers without * were called inactive; x = no result shown; + = active, no number.

SMILES | zfTRPN1 agonist | LANA-H2A inh | TRPML3 agonist | GPR7 antag | TAAR1 agonist | TAAR1 antag
COC(=O)[C@]1(C)N[C@H](CN(C)C(=O)Nc2ccc(C)cc2)[C@@H]2C(=O)N(C)C(=O)[C@@H]21 | x | 160* | x | x | 1 | -15
O=C(O)CCCC[n+]1ccccc1 | x | x | x | x | 2 | -16
Cc1c(O)ccc(NS(=O)(=O)c2ccccc2)c1C | -1 | 1 | 0 | -15 | 10 | 0
O=C(NC(Nc1nc2ccc([N+](=O)[O-])cc2s1)(C(F)(F)F)C(F)(F)F)c1cccnc1 | 18 | -3 | 10 | -1 | 17 | -32
O=C(O)c1ccc(CS(=O)c2cccc(C(F)(F)F)c2)o1 (stereo not given) | 0 | 119* | 0 | -2 | 7 | 1
COC(=O)c1ccc2nc(-c3cccc(Br)c3)c(Cc3cccc(Cl)c3)n2c1 | x | x | x | x | 8 | -29
CCCC(=O)NC(=S)Nc1cccc(NC(=O)c2ccccc2Cl)c1 | 3 | -1 | 0 | -3 | 1 | 7
COc1ccccc1-n1nnnc1SCC(=O)N(C)C1CCS(=O)(=O)C1 (stereo not given) | x | -1 | x | x | 4 | -15
Cc1ccccc1NC(=S)NCCc1ccccn1 | 1 | -2 | 0 | -3 | 60* | -2
Cc1ccc(-c2cc(-c3ccccc3)nc(N/N=C/c3cccnc3)n2)cc1 | 0 | 0 | -1 | -7 | 7 | 36
CC(C)(C)NC(=O)COC(=O)c1ccccc1Nc1ccc(SC(F)F)cc1 | 0 | 1 | 0 | 6 | 2 | 51*
CCCCc1c(-c2ccccc2OC)ncn1Cc1ccccc1C | x | x | x | x | 4 | 16
Cc1c(C(=O)Nc2cccc(Oc3ccccc3)c2)sc(=O)n1Cc1ccc(F)cc1 | x | x | x | x | 1 | 9
O=C(C(=O)N1CCC(CNC(=O)C2COc3ccccc3O2)CC1)c1cccs1 (stereo not given) | x | x | x | x | 1 | 6
COCCn1c(SCC(=O)c2c(N)n(C3CC3)c(=O)[nH]c2=O)nnc1-c1ccc(Cl)cc1 | x | + | x | x | 0 | 12
O=C(CCCN1C(=O)c2cccnc2C1=O)N1CC(=O)N(CCc2ccccc2)C(=O)C1 | 0 | 25* | 1 | -11 | 13 | 18
Cc1ccc(S(=O)(=O)N2CCN(C(=O)CC(C)n3cncn3)CC2)cc1C (stereo not given) | x | 25* | x | -5 | -1 | -17
COc1ccccc1-[n+]1c(C)cc(/C=C2\Sc3ccccc3N2C)cc1C | 26* | -51 | 12* | 5 | 22 | 30
COc1ccc(S(=O)(=O)n2ccc(-c3ccc(OCCN(C)c4ccccn4)cc3)n2)cc1 | 3 | 2 | 2 | 21* | 8 | 18
CCC(=O)Nc1cccc(NC(=S)NC(=O)Cc2ccccc2)c1 | 0 | -2 | 0 | 3 | 11 | 8
COc1cccc(C(=O)/C=C/Nc2ccc(S(=O)(=O)Nc3cccc(C(C)=O)c3)cc2)c1 | 1 | 2 | 0 | 15 | 11 | 56*
CCN(CC)CCN(C(=O)c1ccc(S(=O)(=O)N(C)C2CCCCC2)cc1)c1nc2c(C)cccc2s1 | x | -4 | x | 5 | 0 | -26
CSCc1cc(C(=O)NC2CC2)c(N)s1 | x | x | x | x | 6 | -18
CCc1ccc(NC(=O)Nc2ccc3c(c2)N(C)C(=O)CS3)cc1 | 9 | -1 | 2 | -3 | 6 | 49*
O=C(Nc1ccccc1)c1cccc(-c2nnc(-c3ccccc3)o2)c1 | -1 | 1 | 0 | -9 | 14 | 20
SMILES | zfTRPN1 agonist | LANA-H2A inh | TRPML3 agonist | GPR7 antag | TAAR1 agonist | TAAR1 antag
COc1ccc(S(=O)(=O)N2CCC(C(=O)NCCC(=O)NCc3ccccc3OC)CC2)cc1 | x | 14* | x | -13 | 1 | -34
COc1ccccc1C(CC(=O)c1ccccc1)CC(=O)c1ccccc1 | -1 | 3 | 1 | 1 | 3 | 38
COc1ccccc1CCn1cnc(-c2ccc(OC)c(OC)c2)c1C(C)C | x | x | x | x | 42* | 26
Cc1ccccc1C(=O)NNS(=O)(=O)c1cccc([N+](=O)[O-])c1 | x | -12 | x | -7 | 6 | -1
Clc1ccccc1OCCNc1nc(NCC2CC2)nc2ccsc12 | x | x | x | x | 9 | 49*
COc1cc(CNCc2ccccc2)cc(Cl)c1OC | 0 | 3 | 1 | -6 | 3 | -5
CCOc1ccccc1OCC(=O)Nc1cccc(S(=O)(=O)N2CCCCCC2)c1 | x | 6 | x | x | 4 | 58*
CN(C)CCCNS(=O)(=O)c1ccc(N2CCC(c3ccc(Cl)cc3)=N2)cc1 | -1 | 1 | 1 | 41* | 7 | 26
O=C(Nc1ccc(CN2CCOCC2)cc1)c1ccc(-c2cccc([N+](=O)[O-])c2)o1 | x | 26* | x | -12 | 11 | 28
CC(NC(=O)c1c(N)[nH]c(C(=O)c2ccc(Cl)cc2)c1-c1ccc(Br)cc1)c1cccc2ccccc12 (stereo not given) | x | x | x | x | 1 | -16
CCOC(=O)CCCCCCCCC(=O)Nc1ccc(-n2[nH]c(=O)cc2C)cc1 | x | x | x | x | 44* | 2
O=CN/C=C/c1cccc(O)c1 | x | x | x | x | 3 | -12
Oc1ccccc1C=NCCN=Cc1ccccc1O | 1 | 3 | 0 | -15 | 3 | -18
CCn1c(O)c(/C=C2\C=Nc3ccccc32)sc1=O | 0 | 14* | 1 | -9 | 2 | 21
CN(c1ccccc1)S(=O)(=O)c1cccc(NC(=O)CCNC(=O)c2ccccc2)c1 | x | 4 | x | x | 15 | 54*
CN1CCN(C2CN(Cc3cn(Cc4ccc(F)cc4)nn3)S(=O)(=O)C2)CC1 (stereo not given) | x | x | x | x | 2 | 1
COc1ccccc1NC(=O)COC(=O)c1c[nH]c2ccccc12 | x | 3 | x | x | 8 | 49*
CCOC(=O)C1CCN(C(=O)c2ccc(N3CCOCC3)c([N+](=O)[O-])c2)CC1 | x | 21* | x | x | 5 | 1
CC(C)Oc1ccc(CNC(=O)CCC(=O)N2CC(C)Sc3ccccc32)cc1 (stereo not given) | x | 27* | x | -8 | 3 | 29
COc1ccc([N+](=O)[O-])cc1NS(=O)(=O)c1ccc(C)cc1 | 2 | 1 | 1 | -5 | 2 | 3
